Laboratory results from ChEMBL document CHEMBL5712894, “Regulation of angiotensin II actions by enhancers and super-enhancers in vascular smooth muscle cells” (Nat Commun, 2017).
Active and inactive are the calls of the source. No cut-off for these calls is given here.

What was measured:
VSMC [1] = assay: Downregulation of Foxp1 gene expression in human VSMC cells pretreated with compound at 250 to 500 nM followed by AngII addition measured by RT-qPCR analysis; assay type: functional, cell-based; settings: dose 250-500 nM
Rattus norvegicus [2] = species on record: Rattus norvegicus; assay: Downregulation of Tgif1 gene expression in rat aorta pretreated with compound at 500 nM followed by AngII addition measured by ChIP assay; assay type: functional, tissue-based
VSMC [3] = assay: Downregulation of Tgif1 gene expression in human VSMC cells pretreated with compound at 250 to 500 nM followed by AngII addition measured by RT-qPCR analysis; assay type: functional, cell-based; settings: dose 250-500 nM
Mus musculus [4] = assay: Antihypersensitivity in 1 ug/kg/min AngII infused C57BL/6 mouse assessed as reduction in medial hypertrophy at 50 mg/kg, ip for 4 weeks by F4/80 staining analysis; assay type: functional, organism-based
Procedure, shortened: (§1)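 Male C57BL/6 mice with subcutaneous osmotic minipumps delivering AngII (1.0 μg kg−1 min−1, 28 days); from 2 days post-implantation, 50 mg kg−1 ip once daily (vehicle DMSO). Aortas formalin-fixed, paraffin 5 µm sections. H&E sections quantified for wall thickness; F4/80 IHC (DAB) quantified as reciprocal brown intensity excluding adventitia. Mean + SEM, one-way ANOVA with Tukey.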

Mus musculus [5] = assay: Antihypersensitivity in 1 ug/kg/min AngII infused C57BL/6 mouse assessed as reduction in systolic blood pressure at 50 mg/kg, ip for 4 weeks; assay type: functional, organism-based
Procedure, shortened: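 Male C57BL/6 mice infused with AngII via subcutaneous osmotic minipump (1.0 μg kg−1 min−1, 28 days); 50 mg kg−1 ip once daily starting 2 days post-implantation, vehicle DMSO. Systolic pressure by tail cuff during week 4. n = 7–8 mice/group, mean + SEM, one-way ANOVA with Tukey.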

Rattus norvegicus [6] = species on record: Rattus norvegicus; assay: Downregulation of Spry2 gene expression in rat aorta pretreated with compound at 500 nM followed by AngII addition measured by ChIP assay; assay type: functional, tissue-based
VSMC [7] = assay: Downregulation of ESM1 gene expression in human VSMC cells pretreated with compound at 250 to 500 nM followed by AngII addition measured by RT-qPCR analysis; assay type: functional, cell-based; settings: dose 250-500 nM
Rattus norvegicus [8] = species on record: Rattus norvegicus; assay: Downregulation of Fgf2 gene expression in rat aorta pretreated with compound at 500 nM followed by AngII addition measured by ChIP assay; assay type: functional, tissue-based
[9] = Binding affinity of BRD2 (unknown origin) assessed as dissociation constant; design: species or system Homo sapiens
Rattus norvegicus [10] = species on record: Rattus norvegicus; assay: Downregulation of ESM1 gene expression in rat aorta pretreated with compound at 500 nM followed by AngII addition measured by ChIP assay; assay type: functional, tissue-based
VSMC [11] = assay: Downregulation of Fgf2 gene expression in human VSMC cells pretreated with compound at 250 to 500 nM followed by AngII addition measured by RT-qPCR analysis; assay type: functional, cell-based; settings: dose 250-500 nM
VSMC [12] = assay: Downregulation of Egr2 gene expression in human VSMC cells pretreated with compound at 250 to 500 nM followed by AngII addition measured by RT-qPCR analysis; assay type: functional, cell-based; settings: dose 250-500 nM
VSMC [13] = assay: Downregulation of Spry2 gene expression in human VSMC cells pretreated with compound at 250 to 500 nM followed by AngII addition measured by RT-qPCR analysis; assay type: functional, cell-based; settings: dose 250-500 nM
VSMC [14] = assay: Downregulation of Flt gene expression in human VSMC cells pretreated with compound at 250 to 500 nM followed by AngII addition measured by RT-qPCR analysis; assay type: functional, cell-based; settings: dose 250-500 nM
Rattus norvegicus [15] = species on record: Rattus norvegicus; assay: Downregulation of Foxp1 gene expression in rat aorta pretreated with compound at 500 nM followed by AngII addition measured by ChIP assay; assay type: functional, tissue-based
VSMC [16] = assay: Downregulation of Fst gene expression in human VSMC cells pretreated with compound at 250 to 500 nM followed by AngII addition measured by RT-qPCR analysis; assay type: functional, cell-based; settings: dose 250-500 nM
Rattus norvegicus [17] = species on record: Rattus norvegicus; assay: Downregulation of fst gene expression in rat aorta pretreated with compound at 500 nM followed by AngII addition measured by ChIP assay; assay type: functional, tissue-based
Mus musculus [18] = assay: Antihypersensitivity in 1 ug/kg/min AngII infused C57BL/6 mouse assessed as reduction in inflammation at 50 mg/kg, ip for 4 weeks by F4/80 staining analysis; assay type: functional, organism-based; procedure, shortened: as §1

For `Cc1sc2c(c1C)C(c1ccc(Cl)cc1)=N[C@@H](CC(=O)OC(C)(C)C)c1nnc(C)n1-2`, the Activity (VSMC [1]) was “Active”, the Activity (Rattus norvegicus [2]) was “Active” and the Activity (VSMC [3]) was “Active”. For the same compound, the Activity (Mus musculus [4]) was “Active”, the Activity (Mus musculus [5]) was “Active” and the Activity (Rattus norvegicus [6]) was “Active”. For the same compound, the Activity (VSMC [7]) was “Active”, the Activity (Rattus norvegicus [8]) was “Active” and the Kd [9] was about 128 nM. The Activity (Rattus norvegicus [10]) was “Active”, the Activity (VSMC [11]) was “Active” and the Activity (VSMC [12]) was “Active”. For the same compound, the Activity (VSMC [13]) was “Active”, the Activity (VSMC [14]) was “Active” and the Activity (Rattus norvegicus [15]) was “Active”. The Activity (VSMC [16]) was “Active”, the Activity (Rattus norvegicus [17]) was “Active” and the Activity (Mus musculus [18]) was “Active”.
